{
  "source": "ChEMBL document CHEMBL5500397",
  "about": "“Discovery of CDC42 Inhibitors with a Favorable Pharmacokinetic Profile and Anticancer In Vivo Efficacy” (J Med Chem, 2024)",
  "key": {"[1]": {"test": "Metabolic stability in mouse plasma assessed as half life at 2 uM measured after 0 to 120 mins by LC-MS/MS analysis", "assay_type": "ADME, cell-free", "conditions": "time 0-120 min; for t1/2: 2 µM"}, "[2]": {"test": "Oral bioavailability in male CD-1 mouse at 10 mg/kg measured upto 480 mins by LC-MS/MS analysis", "assay_type": "ADME, organism-based", "conditions": "in vivo, 8 h", "summary_of_the_method": "(§1)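 Mouse PK after single oral dose of 10 mg/kg; n = 3 animals per time point; plasma concentration–time profile used for observed and calculated PK parameters.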"}, "[3]": {"test": "Half life in male CD-1 mouse at 10 mg/kg, po measured upto 480 mins by LC-MS/MS analysis", "assay_type": "ADME, organism-based", "conditions": "in vivo, 8 h", "summary_of_the_method": "as §1"}, "[4]": {"test": "Drug concentration in male CD-1 mouse plasma at 3 mg/kg, iv measured after 4 hrs by LC-MS/MS analysis", "assay_type": "ADME, organism-based", "summary_of_the_method": "(§2)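 Mouse PK after single intravenous injection of 3 mg/kg; n = 3 animals per time point; plasma concentration–time profile used for observed and calculated PK parameters.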"}, "[5]": {"test": "Tmax in male CD-1 mouse at 3 mg/kg, iv measured upto 240 mins by LC/MS/MS analysis", "assay_type": "ADME, organism-based", "conditions": "in vivo, 4 h", "summary_of_the_method": "as §2"}, "[6]": {"test": "Half life in male CD-1 mouse at 3 mg/kg, iv measured upto 240 mins by LC/MS/MS analysis", "assay_type": "ADME, organism-based", "conditions": "in vivo, 4 h", "summary_of_the_method": "as §2"}, "[7]": {"test": "Cmax in male CD-1 mouse at 10 mg/kg, po measured upto 480 mins by LC-MS/MS analysis", "assay_type": "ADME, organism-based", "conditions": "in vivo, 8 h", "summary_of_the_method": "as §1"}, "[8]": {"test": "Cmax in male CD-1 mouse at 3 mg/kg, iv measured upto 240 mins by LC/MS/MS analysis", "assay_type": "ADME, organism-based", "conditions": "in vivo, 4 h"}, "[9]": {"test": "Drug concentration in male CD-1 mouse plasma at 10 mg/kg, po measured after 4 hrs by LC-MS/MS analysis", "assay_type": "ADME, organism-based", "summary_of_the_method": "as §1"}, "[10]": {"test": "Metabolic stability in mouse liver microsomes assessed as half life at […] preincubated for 15 mins followed by NADPH cofactor addition and measured after 1 hr by LC-MS/MS analysis", "assay_type": "ADME, Microsome", "conditions": "dose 4.6 µM, time 75 min"}, "[11]": {"test": "Drug concentration in male CD-1 mouse plasma at 10 mg/kg, po measured after 8 hrs by LC-MS/MS analysis", "assay_type": "ADME, organism-based", "summary_of_the_method": "as §1"}},
  "data": [
    {"smiles": "FC(F)(F)c1cccc(Nc2nc(-c3ccccc3)cc(C3CCNCC3)n2)c1", "values": [
      {"measurement": "t1/2", "setting": "[1]", "value": "> 2", "unit": "h"}
    ]},
    {"smiles": "COc1cc(Nc2nc(-c3ccccc3)cc(C3CCNCC3)n2)ccn1", "values": [
      {"measurement": "t1/2", "setting": "[1]", "value": "> 2", "unit": "h"}
    ]},
    {"smiles": "c1ccc(-c2cc(Nc3ccc4cc[nH]c4c3)nc(C3CCNCC3)n2)cc1", "values": [
      {"measurement": "t1/2", "setting": "[1]", "value": "> 2", "unit": "h"}
    ]},
    {"smiles": "FC(F)(F)c1cc(Nc2nc(-c3ccccc3)cc(C3CCNCC3)n2)ccn1", "values": [
      {"measurement": "F", "setting": "[2]", "value": 8, "unit": "%"},
      {"measurement": "t1/2", "setting": "[3]", "value": 1.52, "unit": "h"},
      {"measurement": "concentration at 4 h", "setting": "[4]", "value": 84, "unit": "ng/mL"},
      {"measurement": "Tmax", "setting": "[5]", "value": 5, "unit": "min"},
      {"measurement": "t1/2", "setting": "[6]", "value": 1.92, "unit": "h"},
      {"measurement": "Cmax", "setting": "[7]", "value": 99, "unit": "ng/mL"},
      {"measurement": "t1/2", "setting": "[1]", "value": "> 2", "unit": "h"},
      {"measurement": "Cmax", "setting": "[8]", "value": 643, "unit": "ng/mL"},
      {"measurement": "concentration at 4 h", "setting": "[9]", "value": 40, "unit": "ng/mL"}
    ]},
    {"smiles": "FC(F)(F)c1cccc(Nc2nc(-c3cccc4cnccc34)nc(C3CCNCC3)n2)c1", "values": [
      {"measurement": "half-life at […]", "setting": "[10]", "value": "> 1", "unit": "h"},
      {"measurement": "half-life at 2 µM", "setting": "[1]", "value": "> 2", "unit": "h"}
    ]},
    {"smiles": "CN(C)c1cccc(Nc2nc(-c3ccccc3)cc(C3CCNCC3)n2)c1", "values": [
      {"measurement": "t1/2", "setting": "[1]", "value": 1, "unit": "h"}
    ]},
    {"smiles": "Cn1ccc2ccc(Nc3cc(-c4ccccc4)nc(C4CCNCC4)n3)cc21", "values": [
      {"measurement": "t1/2", "setting": "[1]", "value": "> 2", "unit": "h"}
    ]},
    {"smiles": "FC(F)(F)Oc1cccc(Nc2nc(-c3ccccc3)cc(C3CCNCC3)n2)c1", "values": [
      {"measurement": "t1/2", "setting": "[1]", "value": "> 2", "unit": "h"}
    ]},
    {"smiles": "COc1ccc(Nc2nc(-c3ccccc3)cc(C3CCNCC3)n2)cc1OC", "values": [
      {"measurement": "F", "setting": "[2]", "value": 22, "unit": "%"},
      {"measurement": "t1/2", "setting": "[3]", "value": 2.8, "unit": "h"},
      {"measurement": "concentration at 4 h", "setting": "[4]", "value": 74, "unit": "ng/mL"},
      {"measurement": "Tmax", "setting": "[5]", "value": 5, "unit": "min"},
      {"measurement": "t1/2", "setting": "[6]", "value": 4.28, "unit": "h"},
      {"measurement": "Cmax", "setting": "[7]", "value": 140, "unit": "ng/mL"},
      {"measurement": "half-life at 2 µM", "setting": "[1]", "value": "> 2", "unit": "h"},
      {"measurement": "concentration at 8 h", "setting": "[11]", "value": 7, "unit": "ng/mL"},
      {"measurement": "Cmax", "setting": "[8]", "value": 320, "unit": "ng/mL"}
    ]},
    {"smiles": "COc1ccc(Nc2nc(-c3ccccc3)cc(C3CCNCC3)n2)cn1", "values": [
      {"measurement": "t1/2", "setting": "[1]", "value": "> 2", "unit": "h"}
    ]},
    {"smiles": "COC(=O)c1cc(Nc2nc(-c3ccccc3)cc(C3CCNCC3)n2)ccc1OC", "values": [
      {"measurement": "t1/2", "setting": "[1]", "value": 1.48, "unit": "h"}
    ]},
    {"smiles": "Cn1ccc2cc(-c3nc(Nc4cccc(C(F)(F)F)c4)nc(C4CCNCC4)n3)ccc21", "values": [
      {"measurement": "half-life at […]", "setting": "[10]", "value": "> 1", "unit": "h"},
      {"measurement": "half-life at 2 µM", "setting": "[1]", "value": "> 2", "unit": "h"}
    ]},
    {"smiles": "FC(F)(F)c1cccc(Nc2nc(-c3coc4ccccc34)nc(C3CCNCC3)n2)c1", "values": [
      {"measurement": "half-life at […]", "setting": "[10]", "value": "> 1", "unit": "h"},
      {"measurement": "half-life at 2 µM", "setting": "[1]", "value": "> 2", "unit": "h"}
    ]},
    {"smiles": "CN(C)c1cccc(Nc2cc(-c3ccccc3)nc(C3=CCNCC3)n2)c1", "values": [
      {"measurement": "t1/2", "setting": "[1]", "value": "> 2", "unit": "h"}
    ]},
    {"smiles": "FC(F)(F)c1cccc(Nc2nc(-c3ccc[nH]3)nc(C3CCNCC3)n2)c1", "values": [
      {"measurement": "t1/2", "setting": "[1]", "value": "> 2", "unit": "h"}
    ]},
    {"smiles": "FC(F)(F)c1cccc(Nc2nc(C3=CCNCC3)nc(-c3ccsc3)n2)c1", "values": [
      {"measurement": "t1/2", "setting": "[1]", "value": "> 2", "unit": "h"}
    ]},
    {"smiles": "FC(F)(F)c1cccc(Nc2nc(-c3ccc4[nH]ncc4c3)nc(C3CCNCC3)n2)c1", "values": [
      {"measurement": "half-life at […]", "setting": "[10]", "value": "> 1", "unit": "h"},
      {"measurement": "half-life at 2 µM", "setting": "[1]", "value": "> 2", "unit": "h"}
    ]},
    {"smiles": "FC(F)Oc1cc(Nc2nc(-c3ccccc3)cc(C3CCNCC3)n2)ccn1", "values": [
      {"measurement": "t1/2", "setting": "[1]", "value": "> 2", "unit": "h"}
    ]}
  ]
}
